ChEMBL document CHEMBL4732018, “Design, synthesis, and biological evaluation of pyrazole-linked aloe emodin derivatives as potential anticancer agents” (RSC Med Chem, 2021)
Calls of active or inactive are those of the source. No cut-off for these calls is given here.

Experiments:
MDA-MB-231 [1] = test: Anticancer activity against human MDA-MB-231 cells assessed as cell growth inhibition measured after 48 hrs by MTT assay; assay type: functional, cell-based; details: MDA-MB-231, 48 h
Procedure, shortened: (§1)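 MTT test on ATCC lines grown in RPMI with 10% FBS and antibiotic/antimycotic at 37 °C in 5% CO₂. Cells were seeded at 4 x 10^3/well and treated for 48 h at 2.5, 5, 10 and 20 µM, from DMSO stocks diluted in medium. MTT (10 mg/mL stock) was then added for 3 h and absorbance read at 540 nm. IC50 derived; three independent experiments.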

HepG2 = test: Anticancer activity against human HepG2 cells assessed as cell growth inhibition measured after 48 hrs by MTT assay; assay type: functional, cell-based; details: HepG2, 48 h; procedure, shortened: as §1
MCF7 = test: Anticancer activity against human MCF-7 cells assessed as cell growth inhibition measured after 48 hrs by MTT assay; assay type: functional, cell-based; details: MCF7, 48 h; procedure, shortened: as §1
HEK293 = test: Cytotoxicity against human HEK293 cells assessed as cell growth inhibition measured after 48 hrs by MTT assay; assay type: cell-based; details: HEK293, 48 h; procedure, shortened: as §1
B16-F10 = test: Anticancer activity against mouse B16-F10 cells assessed as cell growth inhibition measured after 48 hrs by MTT assay; assay type: functional, cell-based; details: B16-F10, 48 h; procedure, shortened: as §1
MDA-MB-231 [2] = test: Induction of apoptosis in human MDA-MB-231 cells assessed as increase in caspase 8 activity at 5 to 20 uM pretreated for 48 hrs followed by IETD-pNA substrate addition for 2 hrs by colorimetric analysis; assay type: functional, cell-based; details: dose 5-20 µM, time 50.0 hrs
MDA-MB-231 [3] = test: Induction of cell cycle arrest in human MDA-MB-231 cells assessed as accumulation at G2/M phase at 5 uM measured after 24 hrs by PI staining based flow cytometry (reference value: 4.31 %); assay type: functional
MDA-MB-231 [4] = test: Induction of cell cycle arrest in human MDA-MB-231 cells assessed as accumulation at sub G0 phase at 10 uM measured after 24 hrs by PI staining based flow cytometry (reference value: 1.33 %); assay type: functional
MDA-MB-231 [5] = test: Induction of cell cycle arrest in human MDA-MB-231 cells assessed as accumulation at G1/S phase at 20 uM measured after 24 hrs by PI staining based flow cytometry (reference value: 19.33 %); assay type: functional
MDA-MB-231 [6] = test: Induction of apoptosis in human MDA-MB-231 cells assessed as early apoptotic cells at 10 uM measured after 24 hrs by Annexin V-FITC/PI staining based flow cytometric analysis (reference value: 6.73 %); assay type: functional
MDA-MB-231 [7] = test: Induction of cell cycle arrest in human MDA-MB-231 cells assessed as accumulation at G0/G1 phase at 20 uM measured after 24 hrs by PI staining based flow cytometry (reference value: 76.36 %); assay type: functional
MDA-MB-231 [8] = test: Induction of cell cycle arrest in human MDA-MB-231 cells assessed as accumulation at G2/M phase at 10 uM measured after 24 hrs by PI staining based flow cytometry (reference value: 4.31 %); assay type: functional
MDA-MB-231 [9] = test: Induction of apoptosis in human MDA-MB-231 cells assessed as early apoptotic cells at 5 uM measured after 24 hrs by Annexin V-FITC/PI staining based flow cytometric analysis (reference value: 6.73 %); assay type: functional
MDA-MB-231 [10] = test: Induction of apoptosis in human MDA-MB-231 cells assessed as increase in caspase 6 activity at 5 to 20 uM pretreated for 48 hrs followed by VEID-pNA substrate addition for 2 hrs by colorimetric analysis; assay type: functional, cell-based; details: dose 5-20 µM, time 50.0 hrs
Procedure, shortened: (§2)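 Colorimetric caspase kit. MDA-MB-231 cells were cultured 24 h, then treated at 0, 5, 10 and 20 µM for 48 h. Lysates were mixed with reaction buffer containing 10 mM DTT. pNA substrate was added at 4 mM final (VDVAD for caspase-2, DEVD for caspase-3, VEID for caspase-6) and incubated 2 h at 37 °C. Absorbance read at 405 nm; triplicate, mean ± SD.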

MDA-MB-231 [11] = test: Induction of membrane disintegrity in human MDA-MB-231 cells assessed as increase in LDH release at 2.5 to 20 uM incubated for 48 hrs by LDH leakage assay; assay type: functional, cell-based; details: dose 2.5-20 µM
Procedure, shortened: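 Extracellular LDH kit assay. Cells were seeded at 4 x 10^3/well and treated 48 h at various concentrations. 20 µL of culture supernatant was assayed with absorbance at 450 nm. Results are expressed as % LDH leakage relative to untreated control cells; triplicate, mean ± SD.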

MDA-MB-231 [12] = test: Induction of cell cycle arrest in human MDA-MB-231 cells assessed as accumulation at G1/S phase at 5 uM measured after 24 hrs by PI staining based flow cytometry (reference value: 19.33 %); assay type: functional
MDA-MB-231 [13] = test: Induction of apoptosis in human MDA-MB-231 cells assessed as early apoptotic cells at 20 uM measured after 24 hrs by Annexin V-FITC/PI staining based flow cytometric analysis (reference value: 6.73 %); assay type: functional
MDA-MB-231 [14] = test: Induction of apoptosis in human MDA-MB-231 cells assessed as late apoptotic cells at 20 uM measured after 24 hrs by Annexin V-FITC/PI staining based flow cytometric analysis; assay type: functional
MDA-MB-231 [15] = test: Induction of cell cycle arrest in human MDA-MB-231 cells assessed as accumulation at sub G0 phase at 20 uM measured after 24 hrs by PI staining based flow cytometry (reference value: 1.33 %); assay type: functional
MDA-MB-231 [16] = test: Induction of cell cycle arrest in human MDA-MB-231 cells assessed as accumulation at G0/G1 phase at 5 uM measured after 24 hrs by PI staining based flow cytometry (reference value: 76.36 %); assay type: functional
MDA-MB-231 [17] = test: Induction of cell cycle arrest in human MDA-MB-231 cells assessed as accumulation at G1/S phase at 10 uM measured after 24 hrs by PI staining based flow cytometry (reference value: 19.33 %); assay type: functional
MDA-MB-231 [18] = test: Induction of cell cycle arrest in human MDA-MB-231 cells assessed as accumulation at G2/M phase at 20 uM measured after 24 hrs by PI staining based flow cytometry (reference value: 4.31 %); assay type: functional
MDA-MB-231 [19] = test: Induction of apoptosis in human MDA-MB-231 cells assessed as increase in caspase 3 activity at 5 to 20 uM pretreated for 48 hrs followed by DEVD-pNA substrate addition for 2 hrs by colorimetric analysis; assay type: functional, cell-based; details: dose 5-20 µM, time 50.0 hrs; procedure, shortened: as §2
MDA-MB-231 [20] = test: Induction of apoptosis in human MDA-MB-231 cells assessed as increase in caspase 9 activity at 5 to 20 uM pretreated for 48 hrs followed by LEHD-pNA substrate addition for 2 hrs by colorimetric analysis; assay type: functional, cell-based; details: dose 5-20 µM, time 50.0 hrs
MDA-MB-231 [21] = test: Induction of apoptosis in human MDA-MB-231 cells assessed as late apoptotic cells at 5 uM measured after 24 hrs by Annexin V-FITC/PI staining based flow cytometric analysis; assay type: functional
MDA-MB-231 [22] = test: Induction of cell cycle arrest in human MDA-MB-231 cells assessed as accumulation at sub G0 phase at 5 uM measured after 24 hrs by PI staining based flow cytometry (reference value: 1.33 %); assay type: functional
MDA-MB-231 [23] = test: Induction of apoptosis in human MDA-MB-231 cells assessed as increase in caspase 2 activity at 5 to 20 uM pretreated for 48 hrs followed by VDVAD-pNA substrate addition for 2 hrs by colorimetric analysis; assay type: functional, cell-based; details: dose 5-20 µM, time 50.0 hrs; procedure, shortened: as §2
MDA-MB-231 [24] = test: Induction of cell cycle arrest in human MDA-MB-231 cells assessed as accumulation at G0/G1 phase at 10 uM measured after 24 hrs by PI staining based flow cytometry (reference value: 76.36 %); assay type: functional
MDA-MB-231 [25] = test: Induction of apoptosis in human MDA-MB-231 cells assessed as late apoptotic cells at 10 uM measured after 24 hrs by Annexin V-FITC/PI staining based flow cytometric analysis; assay type: functional

CCOC(=O)c1c(-c2cc(O)c3c(c2)C(=O)c2cccc(O)c2C3=O)nn(-c2ccc(C(C)C)cc2)c1C(=O)OCC
IC50 (MDA-MB-231 [1]): 4.46 µM | IC50 (HepG2): 3.35 µM | IC50 (MCF7): 0.87 µM | IC50 (HEK293): 9.32 µM | IC50 (B16-F10): 1.15 µM

COC(=O)c1c(-c2cc(O)c3c(c2)C(=O)c2cccc(O)c2C3=O)nn(-c2ccc(OC(F)(F)F)cc2)c1C(=O)OC
IC50 (MDA-MB-231 [1]): 3.68 µM | IC50 (HepG2): 2.29 µM | IC50 (MCF7): 1.16 µM | IC50 (HEK293): 6.84 µM | IC50 (B16-F10): 6.09 µM

O=Cc1cc(O)c2c(c1)C(=O)c1cccc(O)c1C2=O
IC50 (MDA-MB-231 [1]): 4.99 µM | IC50 (HepG2): 3.15 µM | IC50 (MCF7): 2.68 µM | IC50 (HEK293): 4.49 µM | IC50 (B16-F10): 2.9 µM

CCOC(=O)c1c(-c2cc(O)c3c(c2)C(=O)c2cccc(O)c2C3=O)nn(-c2ccc(Cl)cc2)c1C(=O)OCC
IC50 (MDA-MB-231 [1]): 6.2 µM | IC50 (HepG2): 2.16 µM | IC50 (MCF7): 3.96 µM | IC50 (HEK293): 1.09 µM | IC50 (B16-F10): 3.9 µM

CCOC(=O)c1c(-c2cc(O)c3c(c2)C(=O)c2cccc(O)c2C3=O)nn(-c2ccc(OC(F)(F)F)cc2)c1C(=O)OCC
IC50 (MDA-MB-231 [1]): 3.96 µM | IC50 (HepG2): 6.23 µM | IC50 (MCF7): 3.58 µM | IC50 (HEK293): 9.76 µM | IC50 (B16-F10): 3.35 µM

O=C1c2cccc(O)c2C(=O)c2c(O)cc(CO)cc21 [ALOE-EMODIN]
IC50 (MDA-MB-231 [1]): 12.2 µM | IC50 (HepG2): 6.13 µM | IC50 (MCF7): 4.14 µM | IC50 (HEK293): 1 µM | IC50 (B16-F10): 3.12 µM

COC(=O)c1c(-c2cc(O)c3c(c2)C(=O)c2cccc(O)c2C3=O)nn(-c2ccc(C)cc2)c1C(=O)OC
IC50 (MDA-MB-231 [1]): 1.32 µM | Activity (MDA-MB-231 [2]): Active | Activity (MDA-MB-231 [3]): 5.77% | Activity (MDA-MB-231 [4]): 8.2% | Activity (MDA-MB-231 [5]): 17.85% | Activity (MDA-MB-231 [6]): 16.43% | Activity (MDA-MB-231 [7]): 69.82% | Activity (MDA-MB-231 [8]): 4.54% | Activity (MDA-MB-231 [9]): 38.3% | Activity (MDA-MB-231 [10]): Active | Activity (MDA-MB-231 [11]): Active | Activity (MDA-MB-231 [12]): 36.97% | IC50 (HepG2): 5.62 µM | Activity (MDA-MB-231 [13]): 12.47% | IC50 (MCF7): 0.99 µM | Activity (MDA-MB-231 [14]): 71.81% | Activity (MDA-MB-231 [15]): 25.8% | Activity (MDA-MB-231 [16]): 57.25% | Activity (MDA-MB-231 [17]): 32.1% | Activity (MDA-MB-231 [18]): 12.33% | Activity (MDA-MB-231 [19]): Active | Activity (MDA-MB-231 [20]): Active | Activity (MDA-MB-231 [21]): 19% | IC50 (HEK293): 30.1 µM | Activity (MDA-MB-231 [22]): 3.22% | Activity (MDA-MB-231 [23]): Active | Activity (MDA-MB-231 [24]): 63.3% | IC50 (B16-F10): 9.57 µM | Activity (MDA-MB-231 [25]): 38.13%

CCOC(=O)c1c(-c2cc(O)c3c(c2)C(=O)c2cccc(O)c2C3=O)nn(-c2ccc(OC)cc2)c1C(=O)OCC
IC50 (MDA-MB-231 [1]): 4.7 µM | IC50 (HepG2): 5.68 µM | IC50 (MCF7): 3.86 µM | IC50 (HEK293): 10.1 µM | IC50 (B16-F10): 2.15 µM

CCOC(=O)c1c(-c2cc(O)c3c(c2)C(=O)c2cccc(O)c2C3=O)nn(-c2ccc(Br)cc2)c1C(=O)OCC
IC50 (MDA-MB-231 [1]): 2.16 µM | IC50 (HepG2): 1.26 µM | IC50 (MCF7): 8.98 µM | IC50 (HEK293): 9.07 µM | IC50 (B16-F10): 8.15 µM
